ChEMBL document CHEMBL3227917, “Structure-activity relationships of dimeric Catharanthus alkaloids. 2. Experimental antitumor activities of N-substituted deacetylvinblastine amide (vindesine) sulfates” (J Med Chem, 1979)

How the values were obtained:
Mus musculus [1] = assay: Toxicity in C3H mouse allografted with mouse Gardner lymphosarcoma assessed as lethality at 0.40 mg/kg, ip administered daily for 8 to 10 days; type: organism-based; parameters: dose 0.4 mg/kg, route intraperitoneal; conditions: in vivo, 0.4 mg/kg
Procedure, shortened: (§1)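 Tumor-bearing mice given sulfate salts ip daily for 8–10 days; values are the average of one or more tests. Toxic means lethal to ≥5 of 10 animals per group.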

Mus musculus [2] = assay: Toxicity in AKR mouse allografted with mouse Ridgway osteogenic sarcoma assessed as lethality at 0.20 mg/kg, ip administered daily for 8 to 10 days compound treatment commenced 8 days after tumor implantation; type: organism-based; parameters: dose 0.2 mg/kg, route intraperitoneal; conditions: in vivo, 0.2 mg/kg; procedure, shortened: as §1
Mus musculus [3] = assay: Toxicity in AKR mouse allografted with mouse Ridgway osteogenic sarcoma assessed as lethality at 0.40 mg/kg, ip administered daily for 8 to 10 days compound treatment commenced 8 days after tumor implantation; type: organism-based; parameters: dose 0.4 mg/kg, route intraperitoneal; conditions: in vivo, 0.4 mg/kg; procedure, shortened: as §1
Mus musculus [4] = assay: Toxicity in C3H mouse allografted with mouse Gardner lymphosarcoma assessed as lethality at 0.30 mg/kg, ip administered daily for 8 to 10 days; type: organism-based; parameters: dose 0.3 mg/kg, route intraperitoneal; conditions: in vivo, 0.3 mg/kg; procedure, shortened: as §1
[5] = Antitumor activity against mouse Gardner lymphosarcoma allografted in C3H mouse assessed as tumor growth inhibition at 0.20 mg/kg, ip administered daily for 8 to 10 days; type: functional; conditions: route intraperitoneal, read-out: TGI
Procedure, shortened: (§2)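 Gardner lymphosarcoma in C3H mice; sulfate salts unless noted, given ip daily for 8–10 days, treatment starting 8 days after tumor implantation. Tumor growth inhibition scored as –, 0–25%; +, 26–50%; ++, 51–75%; +++, 76–100%; T, lethal to ≥5 of 10 animals per group. Average of one or more tests.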

[6] = Antitumor activity against mouse Ridgway osteogenic sarcoma allografted in AKR mouse assessed as tumor growth inhibition at 0.10 mg/kg, ip administered daily for 8 to 10 days compound treatment commenced 8 days after tumor implantation; type: functional; conditions: route intraperitoneal, read-out: TGI
Mus musculus [7] = assay: Toxicity in C3H mouse allografted with mouse Gardner lymphosarcoma assessed as lethality at 0.5 mg/kg, ip administered daily for 8 to 10 days; type: organism-based; parameters: dose 0.5 mg/kg, route intraperitoneal; conditions: in vivo; procedure, shortened: as §1
[8] = Antitumor activity against mouse P1534 cells allografted in DBA2 mouse assessed as tumor growth inhibition at 0.20 mg/kg, ip administered daily for 8 to 10 days; type: functional; conditions: route intraperitoneal, read-out: TGI
Procedure, shortened: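 P1534(J) leukemia implanted sc in DBA2 mice; sulfate salts dosed ip daily for 8–10 days. Growth inhibition scored –, 0–25%; +, 26–50%; ++, 51–75%; +++, 76–100%; T, lethal to ≥5 of 10 animals per group. Average of one or more tests.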

[9] = Antitumor activity against mouse Gardner lymphosarcoma allografted in C3H mouse assessed as tumor growth inhibition at 0.10 mg/kg, ip administered daily for 8 to 10 days; type: functional; conditions: route intraperitoneal, read-out: TGI; procedure, shortened: as §2
[10] = Antitumor activity against mouse Ridgway osteogenic sarcoma allografted in AKR mouse assessed as tumor growth inhibition at 0.05 mg/kg, ip administered daily for 8 to 10 days compound treatment commenced 8 days after tumor implantation; type: functional; conditions: route intraperitoneal, read-out: TGI
Mus musculus [11] = assay: Toxicity in C3H mouse allografted with mouse Gardner lymphosarcoma assessed as lethality at 0.20 mg/kg, ip administered daily for 8 to 10 days; type: organism-based; parameters: dose 0.2 mg/kg, route intraperitoneal; conditions: in vivo, 0.2 mg/kg; procedure, shortened: as §1
[12] = Antitumor activity against mouse Ridgway osteogenic sarcoma allografted in AKR mouse assessed as tumor growth inhibition at 0.20 mg/kg, ip administered daily for 8 to 10 days compound treatment commenced 8 days after tumor implantation; type: functional; conditions: route intraperitoneal, read-out: TGI
[13] = Antitumor activity against mouse Gardner lymphosarcoma allografted in C3H mouse assessed as tumor growth inhibition at 0.40 mg/kg, ip administered daily for 8 to 10 days; type: functional; conditions: route intraperitoneal, read-out: TGI; procedure, shortened: as §2
[14] = Antitumor activity against mouse Gardner lymphosarcoma allografted in C3H mouse assessed as tumor growth inhibition at 0.30 mg/kg, ip administered daily for 8 to 10 days; type: functional; conditions: route intraperitoneal, read-out: TGI; procedure, shortened: as §2
[15] = Antitumor activity against mouse Ridgway osteogenic sarcoma allografted in AKR mouse assessed as tumor growth inhibition at 0.40 mg/kg, ip administered daily for 8 to 10 days compound treatment commenced 8 days after tumor implantation; type: functional; conditions: route intraperitoneal, read-out: TGI
CHO [16] = assay: Mitotic arrest in CHO cells assessed as increase in cell accumulation at 0.02 ug/ml; type: functional, Cricetulus griseus
Procedure, shortened: (§3)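 Chinese hamster ovary cells in tissue culture, scored for mitotic arrest as increase in cells in mitotic arrest over control: +++, 40–50%; ++, 15–40%; +, 10–15%; ±, 7–10%; –, 3–7%. Cytotoxicity noted separately.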

CHO [17] = assay: Mitotic arrest in CHO cells assessed as increase in cell accumulation at 0.2 ug/ml; type: functional, Cricetulus griseus; procedure, shortened: as §3
CHO [18] = assay: Mitotic arrest in CHO cells assessed as increase in cell accumulation at 0.002 ug/ml; type: functional, Cricetulus griseus; procedure, shortened: as §3
B16 [19] = assay: Antitumor activity against mouse B16 cells allografted in C57BL/6 mouse assessed as prolongation of host survival at 0.90 mg/kg, ip administered on days 1,5 and 9; type: functional; conditions: route intraperitoneal
Procedure, shortened: (§4)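 B16 melanoma cells (10⁶ inoculum) implanted ip in C57BL/6 mice; groups of 10. Sulfate salts unless noted, given ip on days 1, 5 and 9. Single test. Survival prolongation is expressed as percent versus controls, with survivors counted on day 60. Toxic means deaths of ≥5 of 10 animals before the first control death.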

B16 [20] = assay: Antitumor activity against mouse B16 cells allografted in C57BL/6 mouse assessed as prolongation of host survival at 0.60 mg/kg, ip administered on days 1,5 and 9; type: functional; conditions: route intraperitoneal; procedure, shortened: as §4
Mus musculus [21] = assay: Toxicity in C57BL/6 mouse allografted with mouse B16 cells assessed as animal death at 1.20 mg/kg, ip administered on days 1,5 and 9; type: organism-based; parameters: dose 1.2 mg/kg, route intraperitoneal; conditions: in vivo, 1.2 mg/kg; procedure, shortened: as §4
[22] = Antitumor activity against mouse Ridgway osteogenic sarcoma allografted in AKR mouse assessed as tumor growth inhibition at 0.30 mg/kg, ip administered daily for 8 to 10 days compound treatment commenced 8 days after tumor implantation; type: functional; conditions: route intraperitoneal, read-out: TGI
[23] = Dissociation constant, pKa of the compound; type: physicochemical
Procedure, shortened: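 Electrometric titration in 66% aqueous DMF.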

In the case of CC[C@]1(O)C[C@H]2CN(CCc3c([nH]c4ccccc34)[C@@](C(=O)OC)(c3cc4c(cc3OC)N(C)[C@H]3[C@@](O)(C(=O)N(C)C)[C@H](O)[C@]5(CC)C=CCN6CC[C@]43[C@@H]65)C2)C1.O=S(=O)(O)O, the Activity (Mus musculus [1]) is reported as “Toxic”, the Activity (Mus musculus [2]) is reported as “Toxic” and the Activity (Mus musculus [3]) is reported as “Toxic”. For the same compound, the Activity (Mus musculus [4]) was “Toxic”, the inhibition in vivo at 0.2 mg/kg [5] was 26% and the inhibition in vivo at 0.1 mg/kg [6] was 0%.
For CC[C@]1(O)C[C@H]2CN(CCc3c([nH]c4ccccc34)[C@@](C(=O)OC)(c3cc4c(cc3OC)N(C)[C@H]3[C@@](O)(C(=O)NC)[C@H](OC(C)=O)[C@]5(CC)C=CCN6CC[C@]43[C@@H]65)C2)C1.O=S(=O)(O)O, the Activity (Mus musculus [7]) was “Toxic” and the inhibition in vivo at 0.2 mg/kg [8] was 51%.
For CC[C@]1(O)C[C@H]2CN(CCc3c([nH]c4ccccc34)[C@@](C(=O)OC)(c3cc4c(cc3OC)N(C)[C@H]3[C@@](O)(C(=O)NC(C)C)[C@H](O)[C@]5(CC)C=CCN6CC[C@]43[C@@H]65)C2)C1.O=S(=O)(O)O, the inhibition in vivo at 0.1 mg/kg [9] was 0%, the Activity (Mus musculus [1]) was “Toxic” and the Activity (Mus musculus [2]) was “Toxic”. The Activity (Mus musculus [3]) was “Toxic”, the inhibition in vivo at 0.05 mg/kg [10] was 0% and the Activity (Mus musculus [11]) was “Toxic”. The inhibition in vivo at 0.1 mg/kg [6] was 76%.
Compound CC[C@]1(O)C[C@H]2CN(CCc3c([nH]c4ccccc34)[C@@](C(=O)OC)(c3cc4c(cc3OC)N(C)[C@H]3[C@@](O)(C(=O)NCc5ccccc5)[C@H](O)[C@]5(CC)C=CCN6CC[C@]43[C@@H]65)C2)C1 has an inhibition in vivo at 0.2 mg/kg [12] of 0%, an inhibition in vivo at 0.4 mg/kg [13] of 0% and an inhibition in vivo at 0.3 mg/kg [14] of 0%. It also gave an inhibition in vivo at 0.4 mg/kg [15] of 76%, an inhibition in vivo at 0.2 mg/kg [5] of 26% and an inhibition in vivo at 0.1 mg/kg [6] of 0%.
For CC[C@]1(O)C[C@H]2CN(CCc3c([nH]c4ccccc34)[C@@](C(=O)OC)(c3cc4c(cc3OC)N(C)[C@H]3[C@@](O)(C(N)=O)[C@H](OC(C)=O)[C@]5(CC)C=CCN6CC[C@]43[C@@H]65)C2)C1.O=S(=O)(O)O, the Activity (Mus musculus [7]) was “Toxic”, the Activity (CHO [16]) was 15% and the Activity (CHO [17]) was 40%. The Activity (CHO [18]) was 3%.
CC[C@]1(O)C[C@H]2CN(CCc3c([nH]c4ccccc34)[C@@](C(=O)OC)(c3cc4c(cc3OC)N(C)[C@H]3[C@@](O)(C(=O)NCCS)[C@H](O)[C@]5(CC)C=CCN6CC[C@]43[C@@H]65)C2)C1.O=S(=O)(O)O gave an inhibition in vivo at 0.1 mg/kg [9] of 0%, a survival at 0.9 mg/kg (B16 [19]) of 141% and an inhibition in vivo at 0.4 mg/kg [13] of 76%. The survival at 0.6 mg/kg (B16 [20]) was 170%, the inhibition in vivo at 0.3 mg/kg [14] was 51% and the Activity (Mus musculus [21]) was “Toxic”. It also gave an inhibition in vivo at 0.2 mg/kg [5] of 26%.
For CC[C@]1(O)C[C@H]2CN(CCc3c([nH]c4ccccc34)[C@@](C(=O)OC)(c3cc4c(cc3OC)N(C)[C@H]3[C@@](O)(C(=O)NCCN)[C@H](O)[C@]5(CC)C=CCN6CC[C@]43[C@@H]65)C2)C1, the inhibition in vivo at 0.4 mg/kg [13] was 0%, the inhibition in vivo at 0.3 mg/kg [22] was 0% and the pKa [23] was 9.48. The inhibition in vivo at 0.2 mg/kg [5] was 0% and the inhibition in vivo at 0.1 mg/kg [6] was 0%.
